Shown are actives, neighbours in structure and some others; about 7.6% of the full set was active somewhere.
M1 agonist: activates the M1 muscarinic receptor | CHO-M1 cells, Fluo-4 calcium fluorescence, agonist mode; hits give high values | B-score at 10 µM | 64,000 compounds, 3% hits | AID 626;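 active = fluorescence rise, raw or as B-score row- and column-corrected plate score, outside the 99.7% band of its plate's samples, either direction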
HEK293 NFkB inh: inhibitors of the PMA/ionomycin-induced NF-kB reporter in HEK293 cells | HEK-293 NF-kB luciferase reporter, luminescence | inhibition, % at 3 µM | 62,000 compounds, 0.21% hits;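 active = inhibition above the mean of all tested compounds plus 3 SD, cut at about 40% in these data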;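 also: 0% = stimulated DMSO wells and 100% = 10 µM reference inhibitor 5653914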
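Timing: 1 h pretreatment, 16 h stimulation, 37 °C; system: HEK-293 cells with stable firefly luciferase reporter driven by four HIV NF-kB elements; doses: 3 µM once, 0.30% DMSO; measured by: luciferase luminescence; control set: DMSO and 10 µM reference inhibitor; repeats: single test; reagent: PMA plus ionomycin mix as NF-kB-activating stimulus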
D1 mod: allosterically modulates the human D1 dopamine receptor | P21728 | HEK293 D1, CRE-luciferase, dopamine EC30 potentiation; actives deviate in either direction | B-score at 10 µM | 58,000 compounds, 5.9% hits | AID 641;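 active = luminescence count or its row- and column-corrected plate score outside the 99.7% band of the plate's sample wells, on either side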
Target sequence (P21728 whole entry, looked up): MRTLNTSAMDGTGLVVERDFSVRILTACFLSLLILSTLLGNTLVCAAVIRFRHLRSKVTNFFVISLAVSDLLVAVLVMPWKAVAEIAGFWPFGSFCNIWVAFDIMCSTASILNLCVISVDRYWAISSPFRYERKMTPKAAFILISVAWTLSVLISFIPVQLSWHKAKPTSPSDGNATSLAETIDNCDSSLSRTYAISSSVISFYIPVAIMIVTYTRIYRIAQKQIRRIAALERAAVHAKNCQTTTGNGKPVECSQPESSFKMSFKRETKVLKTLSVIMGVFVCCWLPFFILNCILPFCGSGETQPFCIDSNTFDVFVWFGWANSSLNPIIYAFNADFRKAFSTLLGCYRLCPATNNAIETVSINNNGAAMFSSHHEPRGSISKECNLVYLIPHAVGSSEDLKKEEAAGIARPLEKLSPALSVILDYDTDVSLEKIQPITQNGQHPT
M1 antagonist: M1 muscarinic receptor (rat) antagonism; P08482; CHO-M1 cells, Fluo-4 calcium, ACh EC80 antagonist mode; hits give low values; B-score at 10 µM; 64,000 compounds, 3.4% hits;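 active = calcium fluorescence response, raw or row-and-column corrected B-score, differing from the plate sample mean either way at a set confidence level, mostly lower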
Jurkat tox 60K: cytotoxic compounds reducing Jurkat cell viability; Jurkat E6.1 viability, ATP luminescence, 48 h; inhibition, % at 4 µM; 56,000 compounds, 1.2% hits;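 active = inhibition above the mean inhibition of all tested compounds plus 3 SD, cut at about 28% in these data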
DAT uptake mod: modulates human dopamine transporter uptake under cocaine; Q01959; LLC-PK1 hDAT cells, [14C]-dopamine uptake with cocaine IC80; actives deviate in either direction; 110,000 compounds, 1.3% hits; AID 449768; B-score at 10 µM;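 active = Z score or B-score, a plate-position-corrected score, falls beyond the plate's 99.7% confidence bounds, in either direction; inactive = both scores lie inside the 99.7% bounds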;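 also: scored against the spread of the other compound wells on the same plate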
M1 antag confirm: M1 muscarinic receptor (rat) antagonism, confirmed. CHO-M1 cells, Fluo-4 calcium, ACh EC80 antagonism; hits give low values. 1,700 compounds, 43% hits. shares compounds with M1 antagonist. calcium response (max-min fluorescence) at 10 µM;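 active = calcium response below the same-plate mean of wells given acetylcholine alone at its 80%-effect dose, minus 3 SD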;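 also: raw fluorescence intensity difference in arbitrary instrument units and not normalized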
mGluR4 antag: acts on human mGluR4 in M1 antagonist selectivity test; 1,700 compounds, 0.9% hits; fluorescence response (max-min) at 10 µM; CHO-mGluR4 calcium flux, Fluo-4 fluorescence, glutamate EC80; hits give low values; shares compounds with M1 antagonist; AID 678;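 active = fluorescence response below the plate's average for near-maximal glutamate wells, less 3 SD of those wells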;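 also: raw unnormalized fluorescence span taken in the window right after glutamate addition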
* marks the source's active call; other numbers are inactive results; / = not tested or not shown.

SMILES	M1 agonist	HEK293 NFkB inh	D1 mod	M1 antagonist	Jurkat tox 60K	DAT uptake mod	M1 antag confirm	mGluR4 antag
CCOC(=O)C1=C(C)NC(=O)NC1c1ccc(N(CC)CC)cc1 (stereo not drawn)	0.825	7.3	1.23	-3.12*	-11.3	1.98	391*	274
COc1ccc(CNC(=O)NCc2ccc(OC)c(OC)c2)cc1OC	-1.42	10.6	/	-2.36*	4.6	-0.441	524	206
COc1cccc(CNc2nc3ccccc3n2CCN2CCCCC2)c1	-2.14	-0.8	-2.7	-4.3*	9.3	1.08	608	273
Cc1ccc(S(=O)(=O)NC(CC(=O)N2CCc3ccccc32)c2ccco2)cc1 (stereo not drawn)	0.352	12.0	-2.18	-4.41*	0.0	1.34	484	189
CCN(CCCNC(=O)c1c(C)cc(=O)oc1C)c1ccccc1	0.528	27.5	-0.0649	-3.91*	/	-0.61	530	246
c1ccc(N2CCN(c3ccc4nncn4n3)CC2)nc1	/	/	/	/	/	-0.0448	/	/
CCOC(=O)c1nnn(-c2nonc2NC(C)=O)c1C	-0.32	-0.1	0.111	-0.898*	-3.4	-0.524	574*	178
Cn1c(=O)oc2cc(S(=O)(=O)Nc3ccc4c(c3)OCCO4)ccc21	-0.491	12.1	-1.42	-0.591	12.9	-0.0781	/	/
O=C(Cc1coc2ccc3ccccc3c12)N1CCN(c2ncccn2)CC1	-0.758	1.4	0.573	-3.32*	1.9	0.213	589	240
CCOc1ccc(N(CC(=O)N/N=C/c2cc([N+](=O)[O-])ccc2Cl)S(C)(=O)=O)cc1	/	/	/	/	/	0.0563	/	/
CCOC(=O)N1CCN(S(=O)(=O)c2cc(C)c(C)cc2C)CC1	-1.1	7.1	0.816	0.0784	-12.7	/	/	/
O=C(COc1ccccc1)NCC(c1cccs1)N1CCOCC1 (stereo not drawn)	-0.535	6.9	-0.854	-0.228	/	-0.368	/	/
CN(C)c1ccc(/C=N/Nc2ccc(-n3ccnc3)nn2)cc1	/	/	/	/	/	0.525	/	/
Cc1cc(S(=O)(=O)NCCN2CCOCC2)c(C)s1	-0.0283	5.8	0.592	0.0907	-2.9	0.438	/	/
COc1ccc(C2(O)CCN(CCCCOc3ccccc3)CC2)cc1	-0.462	10.7	-1.91	-2.55*	-2.9	0.684	477*	242
CCOC(=O)C1=C(C)NC(=O)NC1c1ccc(N(C)C)cc1 (stereo not drawn)	0.52	2.8	0.23	-0.271	-12.1	0.147	/	/
CN(C(=O)c1cccc(C#N)c1)c1nnc(C2CCCO2)s1 (stereo not drawn)	-1.09	-2.3	/	-4.54*	-7.7	-0.142	638	248
c1coc(Cn2c(SCc3nc4ccccc4[nH]3)nnc2-c2cccs2)c1	0.158	4.1	0.738	-2.34*	/	0.848	659	226
Cc1ccc2nc(SCC(=O)Nc3cccc([N+](=O)[O-])c3)[nH]c2c1	/	/	/	/	/	0.112	/	/
N#CCCN(C(=O)CSc1ccc2c(c1)OCCO2)c1ccc(F)cc1	/	/	/	/	/	1.21	/	/
CC1CCc2cc(F)ccc2N1C(=O)CSc1nnc(-c2cccs2)n1C (stereo not drawn)	-0.572	1.4	-0.016	-6.13*	-1.5	1.02	545	181
CCN(CC)CC(=O)Nc1ccc2c(c1)N(C(=O)CN(CC)CC)c1ccccc1CC2	/	/	/	/	/	0.18	/	/
Cc1oc2cc(OCC(=O)O)ccc2c(=O)c1Oc1ccccc1	0.49	17.9	0.533	0.0685	/	0.207	/	/
Cc1ccc(Cn2nnc3c(=O)n(Cc4cccc(C)c4)cnc32)cc1	-1.18	-2.6	0.917	-3.42*	2.4	2.49	481*	205
COc1ccccc1-c1c(C)c(C)nc(N)c1C#N	-0.333	11.9	/	-0.366	4.5	-0.21	/	/
SMILES	M1 agonist	HEK293 NFkB inh	D1 mod	M1 antagonist	Jurkat tox 60K	DAT uptake mod	M1 antag confirm	mGluR4 antag
CCOc1ccc(OCc2ccc(C(=O)N3CCCC3)o2)cc1	0.33	-10.7	0.366	0.564	2.9	0.75	/	/
Cc1ccc(NC(=O)Nc2ncccc2C)cc1	/	/	/	/	/	0.292	/	/
CN1CCN(C2=Nc3ccccc3Oc3ccc(Cl)cc32)CC1	0.265	/	-5.41	-12.8*	/	0.338	14.9*	267
O=C(CCCN1CCC(c2ccccc2)C1)c1ccc2c(c1)OCCO2 (stereo not drawn)	-0.546	15.7	-1.88	-8.75*	-1.3	0.488	251*	229
Cc1nc2ccccc2c(=O)n1NC(=O)c1ccccc1Cl	0.0809	14.8	1.02	0.0333	5.9	-0.26	/	/
Cc1cc(C(=O)CSc2nncs2)c(C)n1-c1ccc2c(c1)OCO2	-0.0083	-11.1	/	-4.18*	16.9	1.85	403*	227
COC(=O)c1ccc(OCC(O)CN2CCC(C)CC2)cc1 (stereo not drawn)	0.939	6.1	-0.693	-3.52*	2.1	-0.131	527	275
CCN(CC)CCOC(=O)C1(c2ccc(OC)c(OC)c2)CCCC1	0.536	/	-0.521	-10.8*	/	0.189	165*	195
CCOC(=O)Cc1nc2ccccc2[nH]1	0.434	2.1	0.00628	-4.11*	9.4	-0.00832	656	169
O=C(CSc1ncn[nH]1)NCCC(c1ccccc1)c1ccccc1	/	/	/	/	/	-0.88	/	/
c1ccc(CCN2CN(CCCN3CCOCC3)c3nc4ccccc4n3C2)cc1	-0.233	9.7	-0.00534	-1.94*	1.4	-0.646	442	187
CCn1nc(NC(=O)c2ccccn2)c2cc3cc(C)ccc3nc21	-0.00622	-5.2	0.901	1.03	-5.5	1.51	/	/
Cc1nc2c(-c3ccc(F)cc3)c(C)nn2c(N2CCOCC2)c1C	-0.946	24.8	0.109	0.989	1.6	-0.588	/	/
Cc1cccc(CS(=O)(=O)Cc2ccc(C(=O)NCc3cccnc3)o2)c1	-0.00799	11.9	-1.19	-18*	7.5	-0.659	625	245
CCOC(=O)Cn1c(=O)oc2cc(S(=O)(=O)NCCc3ccc(OCC)c(OCC)c3)ccc21	-0.149	14.1	-0.887	-2.29*	-2.1	1.04	650	198
CCCOc1cccc(C(=O)Nc2cccnc2)c1	-0.755	12.1	-0.108	-0.0823	-3.1	-0.61	/	/
Cc1cc(N2CCN(c3ccccn3)CC2)n2c(nc3ccccc32)c1C#N	3.13	7.3	-1.69	-2.2*	-0.6	-0.0204	576	127*
OC(COCc1ccco1)CN1CCN(C(c2ccccc2)c2ccccc2)CC1 (stereo not drawn)	-0.994	15.9	-0.319	-16.6*	11.0	-1.85	123*	252
Cc1ccc(C2CC(=O)Nc3cc4c(cc32)OCCO4)s1 (stereo not drawn)	0.997	-0.7	2.36	0.647	12.7	0.44	/	/
